High-throughput results (PubChem BioAssay)
Hits are enriched below; roughly 3% of the tested compounds scored in any of these assays.
5HT1a antag: antagonists of human 5-HT1a serotonin receptor | P08908 | CHO 5-HT1a Ga15 NFAT-bla reporter, antagonist mode | inhibition, % at 10 µM | hit rate 0.68% among 62,000;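 active = inhibition above the mean of all tested compounds plus 3 SD, cut at about 43% in these data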;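 also: receptor stimulated by 5-CT agonist at 100 nM near EC80; beta-lactamase reporter measured by ratiometric fluorescence of a cleavable substrate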
HTR1E agonist: 5-HT1E (human) receptor agonism. P28566. CHO 5-HT1E Ga15 NFAT-bla reporter, FRET; 0% DMSO wells, 100% control agonist wells. activation, % at 6 µM. hit rate 0.69% among 65,000;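 active = activation above a set limit, the screen-wide mean activation plus 3 SD, cut at about 8.5% in these data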;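 also: 100% = positive control agonist at 1 µM giving full maximal response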
5HT1a ag: activates the human 5-HT1a serotonin receptor | P08908 | CHO 5-HT1a Ga15 NFAT-bla reporter, FRET ratio; 0% basal, 100% maximal reference agonist | activation, % at 10 µM | hit rate 0.56% among 65,000;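 active = activation above the screen-wide mean activation plus 3 SD, cut at about 19% in these data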;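 also: 0% = DMSO wells and 100% = 5-CT at EC100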
S1P1 ag-PAM: activates or potentiates agonism at human S1P1 receptor. P21453. S1P1 CRE-bla cells, forskolin, beta-lactamase FRET, potentiator mode; S1P1 agonist co-added at EC20, 2 nM; 100% = saturating reference agonist, 0% = basal. hit rate 0.57% among 56,000. activation, % at 9.5 µM;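 active = activation above a cutoff set at the mean activation of all tested compounds plus 3 SD, cut at about 54% in these data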;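 also: forskolin at 4 µM as EC80 and the EC20 agonist is SEW2871; 100% = SEW2871 at its EC100 plus forskolin at EC80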
Target sequence (P21453 whole entry, looked up): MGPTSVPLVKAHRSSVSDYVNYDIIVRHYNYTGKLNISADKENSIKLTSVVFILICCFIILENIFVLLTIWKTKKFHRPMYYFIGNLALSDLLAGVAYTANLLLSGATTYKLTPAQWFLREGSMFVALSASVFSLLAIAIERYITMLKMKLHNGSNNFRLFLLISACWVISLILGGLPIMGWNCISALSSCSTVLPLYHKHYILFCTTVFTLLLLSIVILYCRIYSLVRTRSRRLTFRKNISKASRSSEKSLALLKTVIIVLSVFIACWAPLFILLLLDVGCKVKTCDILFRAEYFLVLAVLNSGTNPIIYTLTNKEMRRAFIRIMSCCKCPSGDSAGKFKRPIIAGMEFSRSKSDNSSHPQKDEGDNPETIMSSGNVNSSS
HTR1E antagonist: blocks the human 5-HT1E serotonin receptor. CHO 5-HT1E Ga15 NFAT-bla reporter, FRET, antagonist. inhibition, % at 6 µM. hit rate 0.99% among 65,000;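 active = inhibition above a set limit, the mean inhibition across every tested compound plus 3 SD, cut at about 29% in these data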;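 also: signal is the 460 over 535 nm emission ratio of beta-lactamase substrate; 0% = agonist plus DMSO wells and 100% = wells without agonist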
S1P3 ag: S1P3 (human) receptor agonism | Q99500 | hit rate 0.1% among 60,000 | S1P3 NFAT-BLA reporter cells, FRET ratio; relative to 1 µM S1P, basal subtracted | activation, % at 4.5 µM | AID 373;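 active = activation above the screen-wide mean plus 3 SD, cut at about 4.5% in these data, passing the limit was not always enough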
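Assay system: CHO cells stably expressing human S1P3, Gα16 and NFAT-β-lactamase reporter. Timing: overnight plating, 4 h compound 37 °C, 2 h substrate RT. Signal: β-lactamase FRET emission ratio 460/535 nm. Measure: percent activation versus median 1 µM S1P response, basal-subtracted, per plate. Repeats: primary screen single test, confirmation screen in triplicate.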
Starred values were filed as active, the others as inactive; . = no result shown.

SMILES | 5HT1a antag | HTR1E agonist | 5HT1a ag | S1P1 ag-PAM | HTR1E antagonist | S1P3 ag
Cc1cc(/C=N/n2cnnc2)c(C)n1-c1cccc(Cl)c1 | -1 | -1 | -1 | -10 | -3 | 1
COc1cccc(CNC(=O)Cn2cccc2)c1 | -2 | 24* | -2 | -2 | -8 | 0
COc1ccc(S(=O)(=O)N(CC(=O)N2CCN(C)CC2)c2ccc(C)cc2)cc1OC | 11 | -1 | -2 | . | -2 | .
Cc1nc2ccccc2c(=O)n1NCc1cc(Br)cs1 | 1 | 1 | -2 | -11 | -8 | -1
CCC(=O)Nc1cc(C)c(NC(=O)c2ccccc2OC)cn1 | -16 | 14* | -2 | 0 | -2 | 0
O=S(=O)(c1ccc2oc(-c3ccncc3)nc2c1)c1ccc2oc(-c3ccncc3)nc2c1 | -16 | 1 | 27* | -16 | -14 | 0
c1ccc2nc3c(nc2c1)c1ccccc1n3CCN1CCOCC1 | -6 | -1 | 1 | -40 | -4 | 0
Clc1ccc(C(c2nnnn2C2CCCC2)N2CCSCC2)cc1 (centres undefined) | 50* | 0 | -1 | 18 | 20 | -1
CC(=O)C1=C(C)NC(C)=C(C(C)=O)C1c1cccs1 | 13 | -1 | -1 | -16 | -6 | -2
CCOc1ccc(C2=Nn3c(nnc3-c3ccc(OC)cc3)SC2)cc1 | 15 | 2 | 0 | -34 | 39* | 1
N=c1c(S(=O)(=O)c2ccc(Cl)cc2)cc2c(=O)n3ccccc3nc2n1CCN1CCOCC1 | -51 | 8 | 24* | -32 | 0 | 1
COc1ccc(N2C(=O)C3CCCN3C2c2cccc(F)c2)cc1Cl (centres undefined) | 2 | 0 | 2 | 14 | -14 | 0
C=CCc1ccccc1OCC(O)Cn1ccnc1C (centres undefined) | -4 | -1 | -1 | 10 | 1 | 0
CCOc1ccccc1NC(=O)CN(c1ccc(OC)cc1)S(=O)(=O)c1c(C)noc1C | 35 | 0 | -1 | -1 | 68* | -1
CSc1oc(-c2ccccc2)nc1S(=O)(=O)c1ccc(C)cc1 | 20 | -2 | -1 | -27 | 6 | -2
OC1CCN(c2c3c(nc4cc(-c5cccc(F)c5)nn24)CCCC3)CC1 | 2 | 0 | 1 | . | 31* | .
C=CCc1ccccc1OCC(O)CN1CCN(c2ccc(OC)cc2)CC1 (centres undefined) | 81* | 0 | -1 | -36 | 11 | 0
CCNc1c2c3c(cccc3n(C)c1=O)C(=O)c1ccccc1-2 | 11 | 32* | 3 | 35 | 21 | -1
O=C(Nc1ccc(F)cc1)N1CCN(c2nc3ccccc3s2)CC1 | -6 | 12* | 1 | 22 | -12 | -2
C/C(N)=C(\C#N)C(=O)NCc1ccccn1 | -12 | -1 | 2 | -6 | -5 | -1
Cc1ncc(CO)c2c1OC(C)(C)OC2 | 2 | -1 | 27* | -14 | 4 | -1
CCOc1ccc(-c2nc(-c3ccccc3)no2)cc1OCC | -21 | 0 | 0 | 108* | -14 | 14*
Cc1nc2c(sc3nc4c(cc32)COC(C)(C)C4)c(=O)n1CC(=O)NCc1ccco1 | 17 | 0 | -3 | . | 31* | .
Cc1ccc2c(CSc3nc4ccccc4c(=O)n3CCCO)cc(=O)oc2c1 | 16 | 0 | -1 | -20 | 33* | 0
Cn1c(C(=O)NCCC2=CCCCC2)cc2c(=O)n3ccccc3nc21 | -4 | 0 | 0 | -71 | 11 | 1
CC1CN(c2nc3c(c(=O)n(Cc4ccc(Cl)cc4)c(=O)n3C)n2C)CC(C)O1 (centres undefined) | 3 | 1 | -5 | 1 | 1 | 0
CC(Oc1ccccc1Br)C(=O)N1CCc2ccccc21 (centres undefined) | 19 | -1 | -3 | 87* | 4 | 9.9*
COc1ccc(-c2cc(-c3cccs3)c(C#N)c(SCC(=O)NCc3ccco3)n2)cc1 | 23 | -1 | 3 | 14 | 32* | -1
